Test results reported in ChEMBL document CHEMBL4689842, “EUbOPEN Chemogenomics Library wave 1” (2021).

System: U2OS
Assay: Multiplex assay against U2OS
Format: toxicity, cell-based
Conditions: human
Procedure, shortened: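 Live cells were stained at seeding with Hoechst33342, BioTracker Green Microtubule Cytoskeleton Dye, MitoTracker Red and Annexin V Alexa Fluor 680. Following compound addition, they were imaged on a CQ1 microscope at 37°C and 5% CO2 and gated by CellPathfinder machine learning into Hoechst high-intensity objects or normal cells, with normal cells split into healthy, pyknosed or fragmented nuclei and pyknosed cells into mitotic or apoptotic. Tubulin, mitochondrial-mass and membrane-permeability phenotypes are per cents of healthy-nucleus cells.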

[1] = 12 h, 1 µM, compound concentration 1 uM, replicate 1
[2] = 12 h, 1 µM, compound concentration 1 uM, replicate 2
[3] = 12 h, 10 µM, compound concentration 10 uM, replicate 1
[4] = 12 h, 10 µM, compound concentration 10 uM, replicate 2
[5] = 24 h, 1 µM, compound concentration 1 uM, replicate 1
[6] = 24 h, 1 µM, compound concentration 1 uM, replicate 2
[7] = 24 h, 10 µM, compound concentration 10 uM, replicate 1
[8] = 24 h, 10 µM, compound concentration 10 uM, replicate 2

Q: Which results are given for `O=C(Nc1cccnn1)N1CCC(=Cc2cccc(Oc3ccc(C(F)(F)F)cn3)c2)CC1`?
A: Population Apoptotic (%) [1]: 36%; Population Fragmented Nuclei (%) [1]: 1%; Population Healthy Nuclei (%) [1]: 87%; Population Hoechst High Intensity Objects (%) [1]: 3%; Population Membrane Permeable-Phenotype (%) [1]: 33%; Population Mitochondria Different-Phenotype (%) [1]: 5%; Population Mitotic Cells (%) [1]: 63%; Population Normal (%) [1]: 96%; Population Pyknosed Nuclei (%) [1]: 10%; Population Tubulin-Different-Phenotype (%) [1]: 26%; Total Cell Count [1]: 187; Population Apoptotic (%) [2]: 14%; Population Fragmented Nuclei (%) [2]: 13%; Population Healthy Nuclei (%) [2]: 78%; Population Hoechst High Intensity Objects (%) [2]: 16%; Population Membrane Permeable-Phenotype (%) [2]: 30%; Population Mitochondria Different-Phenotype (%) [2]: 24%; Population Mitotic Cells (%) [2]: 85%; Population Normal (%) [2]: 83%; Population Pyknosed Nuclei (%) [2]: 7%; Population Tubulin-Different-Phenotype (%) [2]: 18%; Total Cell Count [2]: 101; Population Apoptotic (%) [3]: 83%; Population Fragmented Nuclei (%) [3]: 4%; Population Healthy Nuclei (%) [3]: 92%; Population Hoechst High Intensity Objects (%) [3]: 3%; Population Membrane Permeable-Phenotype (%) [3]: 8%; Population Mitochondria Different-Phenotype (%) [3]: 22%; Population Mitotic Cells (%) [3]: 16%; Population Normal (%) [3]: 96%; Population Pyknosed Nuclei (%) [3]: 3%; Population Tubulin-Different-Phenotype (%) [3]: 22%; Total Cell Count [3]: 311; Population Apoptotic (%) [4]: 0%; Population Fragmented Nuclei (%) [4]: 8%; Population Healthy Nuclei (%) [4]: 91%; Population Hoechst High Intensity Objects (%) [4]: 15%; Population Membrane Permeable-Phenotype (%) [4]: 12%; Population Mitochondria Different-Phenotype (%) [4]: 24%; Population Mitotic Cells (%) [4]: 0%; Population Normal (%) [4]: 84%; Population Pyknosed Nuclei (%) [4]: 0%; Population Tubulin-Different-Phenotype (%) [4]: 16%; Total Cell Count [4]: 336; Population Apoptotic (%) [5]: 18%; Population Fragmented Nuclei (%) [5]: 2%; Population Healthy Nuclei (%) [5]: 83%; Population Hoechst High Intensity Objects (%) [5]: 2%; Population Membrane Permeable-Phenotype (%) [5]: 21%; Population Mitochondria Different-Phenotype (%) [5]: 11%; Population Mitotic Cells (%) [5]: 81%; Population Normal (%) [5]: 97%; Population Pyknosed Nuclei (%) [5]: 14%; Population Tubulin-Different-Phenotype (%) [5]: 17%; Total Cell Count [5]: 250; Population Apoptotic (%) [6]: 27%; Population Fragmented Nuclei (%) [6]: 10%; Population Healthy Nuclei (%) [6]: 79%; Population Hoechst High Intensity Objects (%) [6]: 14%; Population Membrane Permeable-Phenotype (%) [6]: 19%; Population Mitochondria Different-Phenotype (%) [6]: 22%; Population Mitotic Cells (%) [6]: 72%; Population Normal (%) [6]: 85%; Population Pyknosed Nuclei (%) [6]: 10%; Population Tubulin-Different-Phenotype (%) [6]: 11%; Total Cell Count [6]: 114; Population Apoptotic (%) [7]: 33%; Population Fragmented Nuclei (%) [7]: 2%; Population Healthy Nuclei (%) [7]: 95%; Population Hoechst High Intensity Objects (%) [7]: 3%; Population Membrane Permeable-Phenotype (%) [7]: 5%; Population Mitochondria Different-Phenotype (%) [7]: 20%; Population Mitotic Cells (%) [7]: 66%; Population Normal (%) [7]: 96%; Population Pyknosed Nuclei (%) [7]: 2%; Population Tubulin-Different-Phenotype (%) [7]: 26%; Total Cell Count [7]: 221; Population Apoptotic (%) [8]: 83%; Population Fragmented Nuclei (%) [8]: 4%; Population Healthy Nuclei (%) [8]: 89%; Population Hoechst High Intensity Objects (%) [8]: 7%; Population Membrane Permeable-Phenotype (%) [8]: 8%; Population Mitochondria Different-Phenotype (%) [8]: 31%; Population Mitotic Cells (%) [8]: 16%; Population Normal (%) [8]: 92%; Population Pyknosed Nuclei (%) [8]: 5%; Population Tubulin-Different-Phenotype (%) [8]: 14%; Total Cell Count [8]: 231
